Tests used:
[1] = Toxicity in iv dosed SCID-bg mouse assessed as tolerance; format: organism-based; conditions: in vivo
[2] = test system: MDA-MB-231; test: Antitumor activity against LC3 positive human MDA-MB-231 cells xenografted in SCID mouse assessed as maximum tumor growth inhibition at 7.5 mg/kg, iv administered as single dose relative to control; format: functional; conditions: read-out: TGI
In short: (§1)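 MDA-MB-231 LC3 metastatic breast cancer xenograft, 10 mice per group, with a vehicle control. Dosing: oral agent 25 mg/kg daily for 14 days; docetaxel 7.5 mg/kg iv once; combination gives both regimens. Mean tumor volumes tracked. TGImax = 100(1 − Tv/Cv) from mean treated vs control volumes. TGD = 100(T/C − 1) from median times to reach 1 cm3.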

[3] = test system: NCI-H1650; test: Antitumor activity against human NCI-H1650 cells xenografted in SCID-bg mouse assessed as tumor growth delay at 7.5 mg/kg, iv administered as single dose relative to control; format: functional
In short: (§2)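 NCI-H1650 NSCLC xenografts, ten mice per group. Arms: vehicle; docetaxel iv once at 7.5 mg/kg; oral agent daily for 14 days at 25 mg/kg; and the two combined. TGImax = 100(1 − Tv/Cv) from mean volumes. TGD = 100(T/C − 1) from median times to reach 1 cm3.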

[4] = test system: A549; test: Antitumor activity against 3 times passaged human A549 cells xenografted in iv dosed SCID mouse assessed as tumor growth delay relative to control; format: functional
[5] = test system: OVCAR-5; test: Antitumor activity against human OVCAR-5 xenografted in iv dosed SCID mouse assessed as maximum tumor growth inhibition relative to control; format: functional
[6] = test system: A549; test: Antitumor activity against 3 times passaged human A549 cells xenografted in iv dosed SCID mouse assessed as maximum tumor growth inhibition relative to control; format: functional
[7] = test system: EBC-1; test: Antitumor activity against human EBC-1 cells xenografted in iv dosed SCID-bg mouse assessed as tumor growth delay relative to control; format: functional
[8] = test system: NCI-H747; test: Antitumor activity against human NCI-H747 cells xenografted in iv dosed SCID-bg mouse assessed as maximum tumor growth inhibition relative to control; format: functional
[9] = test system: OVCAR-5; test: Antitumor activity against human OVCAR-5 xenografted in iv dosed SCID mouse assessed as tumor growth delay relative to control; format: functional
In short: (§3)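 Tumor volume-based endpoints. TGD = 100(T/C − 1), where T and C are the median times for the treated and control groups to reach 1 cm3. Groups were five mice for NCI-H747 and OVCAR-5 and eight for NCI-H358. Docetaxel was given intravenously and the test agent orally.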

[10] = Toxicity in iv dosed SCID-bg mouse assessed as body weight loss relative to control; format: organism-based; conditions: in vivo
[11] = Toxicity in iv dosed SCID mouse assessed as body weight loss relative to control; format: organism-based; conditions: in vivo
[12] = test system: NCI-H358; test: Antitumor activity against human NCI-H358 cells xenografted in iv dosed SCID mouse assessed as tumor growth delay relative to control; format: functional; in short: as §3
[13] = test system: MDA-MB-231; test: Antitumor activity against LC3 positive human MDA-MB-231 cells xenografted in SCID mouse assessed as tumor growth delay at 7.5 mg/kg, iv administered as single dose relative to control; format: functional; in short: as §1
[14] = Toxicity in Sprague-Dawley rat assessed as inhibition of granulopoiesis by measuring reduction in neutrophil count at 5 mg/kg, iv administered once and measured on day 6 by microscopic analysis relative to control; format: organism-based; parameters: scale not given: the % may be the effect or the level left; conditions: in vivo, 144 h, time 6 day
In short: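 Male Sprague-Dawley rats, n = 10 per group: docetaxel 5 mg/kg i.v. once, or oral inhibitor daily for 5 days (30, 50 or 7 mg/kg depending on agent), alone or combined with docetaxel, against vehicles. Total neutrophil and platelet counts in blood collected on day 6; Tukey-Kramer test versus vehicle.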

[15] = test system: NCI-H1650; test: Antitumor activity against human NCI-H1650 cells xenografted in SCID-bg mouse assessed as maximum tumor growth inhibition at 7.5 mg/kg, iv administered as single dose relative to control; format: functional; conditions: read-out: TGI; in short: as §2
[16] = test system: EBC-1; test: Antitumor activity against human EBC-1 cells xenografted in iv dosed SCID-bg mouse assessed as maximum tumor growth inhibition relative to control; format: functional
[17] = test system: NCI-H747; test: Antitumor activity against human NCI-H747 cells xenografted in iv dosed SCID-bg mouse assessed as tumor growth delay relative to control; format: functional; in short: as §3
[18] = Toxicity in iv dosed SCID mouse assessed as tolerance; format: organism-based; conditions: in vivo
[19] = test system: NCI-H358; test: Antitumor activity against human NCI-H358 cells xenografted in iv dosed SCID mouse assessed as maximum tumor growth inhibition relative to control; format: functional

With `CC(=O)O[C@@]12CO[C@@H]1C[C@H](O)[C@@]1(C)C(=O)[C@H](O)C3=C(C)[C@@H](OC(=O)[C@H](O)[C@@H](NC(=O)OC(C)(C)C)c4ccccc4)C[C@@](O)([C@@H](OC(=O)c4ccccc4)[C@H]21)C3(C)C` [DOCETAXEL ANHYDROUS] the Activity [1] was “Non-Toxic”, the inhibition in vivo at 7.5 mg/kg [2] was 73% and the Activity [3] was 52%. For the same compound, the Activity [4] was 108%, the TGI [5] was 39% and the TGI [6] was 71%. For the same compound, the Activity [7] was 44%, the TGI [8] was 52% and the Activity [9] was 54%. For the same compound, the Activity [10] was < 9%, the Activity [11] was < 9% and the Activity [12] was 47%. For the same compound, the Activity [13] was 82%, the Activity [14] was 61% and the inhibition in vivo at 7.5 mg/kg [15] was 82%. For the same compound, the TGI [16] was 76%, the Activity [17] was 113% and the Activity [18] was “Non-Toxic”. For the same compound, the TGI [19] was 58%.
